Entries after “also recorded” stand apart in the source; their conditions may differ. Where two headings read alike, the source gives them in different places.
Columns and labels:
[1] = test system: ZIKV PF13; format: cell-based, Zika virus; conditions: FACS; for reduction in infection: virus treated before infection of HMC3 cells
Summary of the method: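 HMC3 cells were seeded at 4.10^4 cells/well the day before. ZIKV PF13 (MOI 1.5) was preincubated with ½ dilutions of peptide (50 to 3 μg/ml) for 1 h at 37 °C, then added to cells for 1.5 h at 37 °C before medium replacement; duplicates. Trypsinized cells were fixed and permeabilized (30 min, 4 °C), stained with 4G2 anti-envelope antibody (1/500) and Alexa488 secondary (1/1000), then analysed by flow cytometry.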

[2] = test system: HMC3 cells; experiment: CellTiter-Glo cell viability test, HMC3 cells; format: cell-based; conditions: Fig. 2; for cytotoxic effect on HMC3 cells at 100 μg/ml: about 100 μg/ml
Summary of the method: (§1)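 HMC3 or HeLa cells were grown in DMEM with L-glutamine, 10 % FCS and 1 % penicillin/streptomycin, then seeded at 10^4 cells/well. Peptide in ½ dilutions (100 to 1.5 μg/ml) was added for 2 h at 37 °C and 5 % CO2. Medium was then replaced with DMEM/10 % FCS for 24 h, with untreated cells as control. ATP was read by CellTiter-Glo luminescence, in triplicate.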

[3] = test system: HeLa cells; experiment: CellTiter-Glo cell viability test, HeLa cells; format: cell-based
Summary of the method: as §1

Sequence | reduction in infection ([1]; 6.25 μg/ml) | concentration at which the peptide remained non-toxic to HMC3 cells [2] | cytotoxic effect on HMC3 cells at 100 μg/ml [2] | viability of HeLa cells at 100 μg/ml [3] | concentration at which the peptide exhibits cytotoxicity to HeLa cells ([3]; Fig. 3) | reduction in infection ([1]; 3 μg/ml) | effect on ZIKV PF13 infection ([1]; non-cytotoxic concentrations 50 to 3 μg/ml, HMC3 cells) | cytotoxicity to HeLa cells ([3]; even at high concentrations, Fig. 3)
ALWKTLLKKVLKAAAKAALKAVLVGAKA [K4K20K27S4] | Approximately 90% | about 12.5 μg/ml | exhibited cytotoxicity | 18% | 50 µg/mL |  |  | 
ALWKTLLKKVLKAAAKAALKAVLVGANA [K4K20S4] |  | about 12.5 μg/ml | exhibited cytotoxicity | approximately 1% | around 25 μg/ml | Approximately 90% |  | 
GLKKKIKEVGKEAAKAAAKAAGKAALGAVSEAV [K3K4B2] |  |  | no cytotoxic effects |  |  |  | increased the infection | non-cytotoxic; also recorded: did not exhibit any toxic effects

From paper PMC11208914 (Biochemistry and Biophysics Reports, 2024)
